In series [1] the test system is Mus musculus. The series can be described thus: In vivo antimalarial activity of compound against Plasmodium berghei was determined as suppression of parasitemia in mice (Mus musculus) at 25 mg/kg treated for 4 days. It is filed as functional. An outline of the steps:
(§1)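 Peters 4-day suppressive test in female BALB/c mice (18–20 g), five per group. Mice were infected iv with 1 × 10^7 P. berghei ANKA-infected erythrocytes. Drug was given ip daily for four consecutive days. Blood smears were taken on day 5, and % parasitemia suppression was calculated against untreated infected controls. Survival was recorded as days until signs of malaria illness.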

The subject of series [2] is Plasmodium falciparum. The series can be described thus: In vitro antiplasmodial activity for Plasmodium falciparum. Format: functional, organism-based. An outline of the steps:
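P. falciparum K1 ring-stage cultures in human A+ erythrocytes (RPMI 1640, A+ serum, glucose), at 2.5% hematocrit and 1% parasitemia. Two-fold serial dilutions in duplicate, final DMSO ≤0.5%. Incubated 48 h at 37 °C under 93% N2/3% O2/4% CO2. Growth read as parasite lactate dehydrogenase activity (APAD/NBT, 550 nm). IC50 by linear regression; at least three separate determinations.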

Series [3] relates to MAC15A. The series can be described thus: Ratio of cytotoxic to that of antiplasmodial activity was determined. Format: functional, Mus musculus.
For series [4], the species on record is Mus musculus. Kind of series: Mean survival time taken as number of days before illness due to Plasmodium berghei in untreated mice (Mus musculus). It is filed as functional. In outline: (§2)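 Peters' 4-day suppressive test in female BALB/c mice (18-20 g), five per group. Each mouse got 1 × 10^7 P. berghei ANKA-infected erythrocytes iv. Drug was given ip in 0.2 mL daily for 4 consecutive days. Survival time was the number of days before signs of malaria illness, compared with untreated infected controls.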

Series [5] concerns Mus musculus. Kind of series: Mean survival time taken as number of days before illness due to Plasmodium berghei when mice (Mus musculus) treated with 25 mg/kg dose for 4 days. Format: functional. An outline of the steps: as §2
The test system of series [6] is Mus musculus. Kind of series: In vivo antimalarial activity of compound against Plasmodium berghei in mice (Mus musculus) at dose of 25 mg/kg treated for 4 days. Format: functional. In outline: as §1
Series [7] relates to MAC15A. The series can be described thus: Cytotoxicity against MAC15A mouse adenocarcinomas of the colon cells. Format: functional, cell-based. An outline of the steps:
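MTT assay. MAC15A cells were seeded at 2 × 10^3 per well and attached overnight at 37 °C, 5% CO2. Drugs were dissolved in DMSO and diluted in medium (max 0.1% DMSO), eight wells per concentration, 96 h exposure. MTT (0.5 mg/mL) was then added for 24 h. Formazan was dissolved in DMSO and read at 550 nm. Survival is relative to vehicle control; IC50 from triplicate experiments.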

In series [8] the test system is Plasmodium falciparum. The series can be described thus: Normalized IC50 as product of antiplasmodial IC50 and vacuolar accumulation IC50. Format: functional, organism-based.
Series [9] concerns Plasmodium falciparum. The series can be described thus: […] accumulation into acidic parasitic food vacuole at pH=5.5. It is filed as functional.
Series [10] is described as follows: Ionization constant for the compound. It is filed as physicochemical.
Series [11] has as its target T1, Histidine-rich protein PFHRP-II (Plasmodium falciparum) (UniProt P05227).
T1 sequence (whole entry): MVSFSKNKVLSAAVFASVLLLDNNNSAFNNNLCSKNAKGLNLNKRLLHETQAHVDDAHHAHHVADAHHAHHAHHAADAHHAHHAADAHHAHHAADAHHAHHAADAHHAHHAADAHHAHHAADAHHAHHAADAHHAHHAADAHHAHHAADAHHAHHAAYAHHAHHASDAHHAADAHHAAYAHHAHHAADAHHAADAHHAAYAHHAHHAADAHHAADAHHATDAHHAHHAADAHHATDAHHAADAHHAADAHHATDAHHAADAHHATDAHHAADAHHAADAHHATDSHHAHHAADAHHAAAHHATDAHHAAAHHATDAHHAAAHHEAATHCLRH
Kind of series: Antiplasmodial activity as IC50 against Beta-hematin formation. Format: functional. An outline of the steps:
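β-Hematin inhibition (BHIA) assay: hemin (0.4 µmol/well) in DMSO with compound at 0.25–2 (or 4) molar equivalents to hemin, in triplicate. Final DMSO was 25%. Formation started with 8 M acetate buffer pH 5.0, then 37 °C for 18 h. The centrifuged pellet was dissolved in 0.1 M NaOH and read at 405 nm. BHIA50 is the drug equivalents relative to hemin giving 50% inhibition.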

The compound `C[n+]1c2ccc(Br)cc2cc2[nH]c3ccc([N+](=O)[O-])cc3c21.[Cl-]` showed a Suppression of parasitemia in series [1] of 90.75%. Further, the IC50 stood at 70 nM in series [2] (Plasmodium falciparum) and 1030 nM in series [7] (Mus musculus, MAC15A). For the same compound, the Ratio in series [3] came out at 14.7. The Mean survival time is 6.4 days in series [4] and 13 days in [5]. The compound also returned a Parasitemia in series [6] of 1.34%.

Regarding `C[n+]1c2ccccc2c(Cl)c2[nH]c3cc(Cl)ccc3c21`, the 50% inhibitory concentration (IC50) in series [8] amounted to 12900 nM. In [9], the Vascular accumulation ratio worked out at 37.94. In addition, the pKa in [10] is 7.35. In addition, the BHIA50 in [11] stood at 0.96.

`C[n+]1c2cc(Cl)ccc2cc2[nH]c3ccc(Br)cc3c21.[Cl-]`: the IC50 in [2] (Plasmodium falciparum) amounted to 37 nM; in [7] (Mus musculus, MAC15A), 1140 nM. Besides, in [3], the Ratio amounted to 30.8.

On to `C[n+]1c2c(Cl)cccc2cc2[nH]c3ccccc3c21.[Cl-]`, for which the half-maximal inhibitory concentration (IC50) in series [2] (Plasmodium falciparum) stood at 4690 nM; in series [7] (Mus musculus, MAC15A) it was 3540 nM. For the same compound, the Ratio in series [3] came to 0.76.

In the case of `C[n+]1c2ccccc2cc2[nH]c3c([N+](=O)[O-])cc([N+](=O)[O-])cc3c21.[Cl-]`, it took 6.5 nM to reach half-maximal inhibition in series [8] (IC50). Moreover, in [9], the Vascular accumulation ratio worked out at 0.813. The compound also registered a pKa in series [10] of 6.4. Besides, in series [11], the BHIA50 was 0.92.

Consider `Cc1ccc2cc3[nH]c4ccc(Br)cc4c3[n+](C)c2c1.[Cl-]`, for which the IC50 in series [2] (Plasmodium falciparum) stood at 260 nM; in series [7] (Mus musculus, MAC15A), 5210 nM. In addition, in series [3], the Ratio is reported as 20.

Turning to `C[n+]1c2ccc(Cl)cc2cc2[nH]c3ccccc3c21.[Cl-]`, the IC50 worked out at 166 nM in series [2] (Plasmodium falciparum) and 2240 nM in [7] (Mus musculus, MAC15A). Moreover, in series [3], the Ratio came out at 13.5.

In the case of `C[n+]1c2ccc(Cl)c(Cl)c2cc2[nH]c3ccccc3c21.[Cl-]`, the IC50 in series [2] (Plasmodium falciparum) is 88 nM; in series [7] (Mus musculus, MAC15A), 1910 nM. Besides, in series [3], the Ratio came to 21.7.

For the compound `C[n+]1c2cc(Cl)ccc2cc2[nH]c3ccccc3c21.[Cl-]`, the 50% inhibitory concentration (IC50) in [2] (Plasmodium falciparum) turned out to be 448 nM; in [7] (Mus musculus, MAC15A), 1750 nM. In addition, the Ratio in series [3] amounted to 3.9.

With `C[n+]1c2ccccc2cc2[nH]c3cc(Cl)ccc3c21.[Cl-]`, the IC50 in series [2] is greater than 1000 nM; in series [7] (mac15a), 8150 nM. The Ratio in series [3] is less than 8.15.

In series [1], `C[n+]1c2ccc(Cl)cc2cc2[nH]c3ccc(Br)cc3c21.[Cl-]` had a Suppression of parasitemia of 91.85%. Besides, the IC50 turned out to be 30 nM in series [2] (Plasmodium falciparum) and 1730 nM in [7] (Mus musculus, MAC15A). Besides, the Ratio in series [3] is reported as 57.7. Also, the Mean survival time in series [4] amounted to 11.8 days; in [5] it was 15.4 days. In addition, the Parasitemia in series [6] amounted to 0.97%.

On to `C[n+]1c2ccccc2cc2[nH]c3c([N+](=O)[O-])cccc3c21.[Cl-]`, for which, in series [8], inhibition was half-maximal at 6850 nM (IC50). Moreover, in series [9], the Vascular accumulation ratio was determined as 78.94. Further, in series [10], the pKa was found to be 9.6. Further, in series [11], the BHIA50 is 0.84.

`Cc1ccc2cc3[nH]c4ccccc4c3[n+](C)c2c1.[Cl-]`: the half-maximal inhibitory concentration (IC50) is 149 nM in series [2] (Plasmodium falciparum) and 3510 nM in series [7] (Mus musculus, MAC15A). For the same compound, the Ratio in [3] is 23.6.

On to `C[n+]1c2cc(Cl)c(Cl)cc2cc2[nH]c3ccccc3c21.[Cl-]`, for which the IC50 in [2] (Plasmodium falciparum) was found to be 356 nM; in series [7] (Mus musculus, MAC15A), 3320 nM. In addition, the Ratio in series [3] is 9.33.

For the compound `C[n+]1c2ccccc2cc2[nH]c3ccccc3c21.O=S(=O)([O-])O`, in series [9], the Vascular accumulation ratio stood at 79.43. The compound also returned a pKa in series [10] of 11.8. Also, the BHIA50 in series [11] was 1.64.

As for `C[n+]1c2ccc(F)cc2cc2[nH]c3ccc(Br)cc3c21.[Cl-]`, the 50% inhibitory concentration (IC50) in series [2] (Plasmodium falciparum) is 63 nM; in [7] (Mus musculus, MAC15A), 1350 nM. In series [3], the Ratio is recorded as 21.4.

On to `C[n+]1c2ccc(Br)cc2cc2[nH]c3ccccc3c21`, for which the Vascular accumulation ratio in series [9] worked out at 79.3. The compound also gave a pKa in series [10] of 10.2. This compound also showed a BHIA50 in series [11] of 0.63.

As for `Cc1ccc2c(c1)cc1[nH]c3ccccc3c1[n+]2C.[Cl-]`, the IC50 in [2] (Plasmodium falciparum) was found to be 419 nM; in [7] (Mus musculus, MAC15A) it was 4110 nM. Besides, in [3], the Ratio came out at 9.81.

Take `C[n+]1c2ccccc2cc2[nH]c3cc(Cl)ccc3c21.[I-]`: the figures for the Mean survival time in series [4] and in [5] were 9.6 days and 14 days, respectively.

(Values after ChEMBL document CHEMBL1143585, “Synthesis of some cryptolepine analogues, assessment of their antimalarial and cytotoxic activities, and consideration of their antimalarial mode of action” (J Med Chem, 2005).)
